This passage reports cytotoxicity results from ChEMBL document CHEMBL4513216, “Probing the Open Global Health Chemical Diversity Library for Multistage-Active Starting Points for Next-Generation Antimalarials” (ACS Infect Dis, 2020).

A short description of the data set: Toxicity liver stage against HepG2, at 10uM. The format is cell-based. The arrangement: test concentration 10 uM, cell line HepG2-A16-CD81EGFP. To be noted: human, HepG2-A16-CD81EGFP cells; read-out: INHIBITION
The essentials:
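Uninfected HepG2-A16-CD81EGFP cells, 3 × 10^3 per well, 1536-well, plated on prespotted compound at 10 μM final, parasite-free screening media added to match infected plates; puromycin 10 μM positive, DMSO 0.5% negative; run in parallel with 48 h PbLuc assay at 37 °C, 5% CO2; viability by CellTiter-Glo luminescence, normalized to controls.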
For the compound `CCCc1ccc(CN2C[C@H]3C(=O)N(CC4CC4)C[C@@]3(C(=O)O)C2)o1`, the cytotoxicity at 10 µM was -3.86%.
The result for `CC(O)CN1CCC(CNCc2cccc(C(=O)N(C)C)c2)CC1` (configuration not stated) reads -12.8%; that for `c1cc2c(cc1C1CCCN1Cc1nnnn1C1CC1)OCCO2` (configuration not stated), -25.7%; that for `CN(C)S(=O)(=O)N1CCCC(CCC(=O)Nc2ccc(Cl)cc2)C1` (configuration not stated), -12.5%.
The result for `Cc1nocc1C(=O)N1CCCC2(CCN(c3cnn(C)c3)C2=O)C1` (configuration not stated) reads 2.43%; that for `[O-][S+](Cc1c(F)cccc1Cl)Cc1nnnn1C1CC1` (configuration not stated), 0.0902%; that for `CCc1ccc(CN(C)c2cc(COC)nc3ccnn23)cc1`, 3.52%.
Then `COCC1c2nnn(CC3CC3)c2CCN1C(=O)c1ccncn1` (configuration not stated), with -132%; and `CC(C)c1noc(CN(Cc2ccccc2F)C2CC2)n1`, with -7.96%; and `Cc1cc(N2CCN(C(=O)c3cc(Cl)c[nH]3)CC2)nc(C(C)C)n1`, with 3.49%.
Take `COc1nn(C)c2c1CCCN(C(=O)COc1ccccc1)C2`: the cytotoxicity at 10 µM stood at 3.91%.
With `CCCSCC(=O)Nc1ncn(CC(=O)NCc2ccccc2)n1`, the cytotoxicity at 10 µM was 19.2%.
The result for `CC(C)n1cc(CN2CCCN(C(=O)c3ccnn3C)CC2)cn1` reads 2.79%; that for `O=C(Cc1cccs1)N1CCC2(CC1)COCCN2CC1CC1`, 4.98%.
Then `CCc1nsc(NC2CCCn3nc(COC)nc32)n1` (configuration not stated), with 14.1%; and `Cc1nccn1C1CCCN(C(=O)c2ccc3nncn3c2)C1` (configuration not stated), with -2.42%; and `O=C(Nc1ccccc1Oc1cccc(F)c1)C1CCS(=O)(=O)C1` (configuration not stated), with 2.64%.
The result for `CCCNC(=O)c1cc2c(c3ccccc3n2C)n1C(=O)N(C)C` reads 0.539%; that for `Cc1cnn(CC2CN(Cc3cccc(OCC(N)=O)c3)CCO2)c1` (configuration not stated), -7.18%.
On to `NCCCC(=O)N1CCC2(CC1)CN(C(=O)c1ccc(Cl)cc1)CCO2`, for which the cytotoxicity at 10 µM was 6.83%.
The result for `CCN(Cc1ccccc1)Cc1nc2c(cnn2C)c(=O)[nH]1` reads 2.86%.
With `C[C@H](NC(=O)C1CC1)c1nc2cc(-c3ccc(F)cc3)ncn2n1`, the cytotoxicity at 10 µM is -23%.
Then `CC1(COc2ccccc2)NCCc2[nH]cnc21` (configuration not stated), with -0.254%; and `NS(=O)(=O)N1CCC(CSc2ccccc2)C1` (configuration not stated), with -9.8%.
The result for `Cc1cscc1C(=O)Nc1cc(CSCCO)ccn1` reads -25.5%; that for `Cc1ccc(N2CCC3(CC2)CCN(C2CCOCC2)CC3)nn1`, 5.5%; that for `CCN(CC)C1(Cc2cc(-c3cccc(O)c3)on2)COC1`, 7.71%.
For the compound `NC1CCC(n2cc(C(=O)NC3CCc4ccccc4C3)nn2)CC1` (configuration not stated), the cytotoxicity at 10 µM was -4.42%.
The result for `O=C(NCCNc1ncccn1)C1CC(=O)N(C2CCCC2)C1` (configuration not stated) reads -16.2%; that for `CCOc1cc(CN(C)CC(C)(C)O)ccc1OC(F)F`, 2.31%.
For `Cc1nc(CN2CCCC(N(C)CCCc3ccccc3)C2)no1` (configuration not stated), the cytotoxicity at 10 µM was -0.704%.
In the case of `COc1ccc(C(=O)NCC(C)(O)CCc2ccccc2)cc1` (configuration not stated), the cytotoxicity at 10 µM is -7.39%.
The result for `CCO[C@H]1CN(C)C[C@@H]1NC(=O)c1cc(C)nc2c(C)cccc12` reads 3.28%; that for `O=C(Cn1cc(-c2ccccc2)ncc1=O)Nc1nccs1`, -4.83%; that for `Cc1cccc(CN2CCN(C(=O)c3cc(C4CC4)[nH]n3)CC2)c1`, -5.38%.
Then `COCc1noc(-c2ccc(N(C)Cc3cc(C)no3)nc2)n1`, with -17.2%; and `CO[C@H]1COCCN(Cc2c[nH]c3ccccc23)C1`, with 4.65%; and `CC1=N[C@@]2(CC[C@@H]3CN(Cc4ccccc4C)C[C@@H]32)C(=O)N1CC1CC1`, with -2.6%.
The result for `Cc1nn(CCCNC(=O)C2CCN(S(C)(=O)=O)CC2)cc1Br` reads -7.24%; that for `Cc1cccc(S(=O)(=O)NCC(C)N2CCN(C)CC2)c1Cl` (configuration not stated), -4.52%; that for `CCN(C(=O)CN(CC(N)=O)C(C)C)C1=CCCC1`, 14.1%.
Take `CN(CC(F)F)C(=O)c1cn(-c2ccc(Br)cc2)cn1`: the cytotoxicity at 10 µM amounted to 1.73%.
Then `COCCOC(=O)N1CCn2nc(CN(C)Cc3nccs3)cc2C1`, with 1.32%; and `c1cncc(N2CCC3(CCCN(c4ccncc4)C3)CC2)c1`, with 1.84%; and `Cc1cccc(CO[C@@H]2CC[C@H]3[C@H]2OCCN3Cc2cc(C)on2)n1`, with -3.59%.
Take `COc1cccc(N2CCN(C(=O)C(OC)c3ccccc3)CC2=O)c1` (configuration not stated): the cytotoxicity at 10 µM was -0.693%.
Then `CC(C)CN1CCc2[nH]nc(C(=O)N3CCCC3)c2C1`, with -98.9%.
Then `CS(=O)(=O)N1CCC2(CCCN(Cc3ccccn3)C2)C1` (configuration not stated), with -148%; and `COCCNC(=O)c1ccc2c(=O)n3c(nc2c1)CCCCCC3`, with -46.3%; and `Cc1nccn1CCN(C)C(=O)c1cn(CC2CCCCC2)nn1`, with -1.84%.
The result for `CCc1nnc(CS(=O)(=O)c2ccc(C)cc2)n1C` reads 7.05%; that for `Cc1cccc(C(=O)Nc2ccc(OC3CCN(C)CC3)cc2)c1`, -26.1%; that for `Cc1ccc(CN(Cc2cc(C)no2)C2CC2)cc1`, -5.17%.
As to `Cc1cc2nc(SCC(=O)N3CCOCC3)n(CC(C)C)c(=O)c2[nH]1`, the cytotoxicity at 10 µM was 1.36%.
Then `O=C(c1cc(C2CC2)[nH]n1)N1CCN(Cc2ccncc2)CC1`, with -10.9%; and `N#CCC(=O)NCc1nnc2n1CCN(Cc1ccco1)C2`, with -139%; and `c1cnn(CC2CCN(c3nc(C4CC4)nc4c3CCNCC4)CC2)c1`, with -2.84%.
Then `Cn1cc(CN2CCN(CC3(c4ccccc4)CC3)CC2)cn1`, with 2.86%; and `O=C(CO)N1CCC2(CC1)CC(=O)N(Cc1cc(F)cc(F)c1)C2`, with 9.92%; and `Cc1c(OCC(=O)NCc2ccccc2)c(=O)ccn1C`, with -49.9%.
As to `O=C(NCCNc1ncccn1)C1CCN(C(=O)N2CCCC2)CC1`, the cytotoxicity at 10 µM is -6.11%.
Then `CCc1nc(NC(=O)NCCc2scnc2C)nn1C`, with 0.102%.
The result for `COc1ccc(Nc2nc3c(C)nn(C)c3c(=O)n2C)c(OC)c1` reads -6.89%.
On to `O=C(CC1OCCc2ccccc21)NCCn1cccc1` (configuration not stated), for which the cytotoxicity at 10 µM was 1.71%.
Then `Cc1cc(C(=O)NC2CCc3c(ccc(=O)n3CC(C)C)C2)no1` (configuration not stated), with 7.15%.
The result for `O=C(c1ncncc1Cl)N1CCN(c2ccc(Cl)cc2)CC1` reads -2.72%.
Then `COC(=O)CCNC(=O)c1ccc(OCc2ccccc2)nc1`, with 4.93%.
As to `Cc1nc(C)c(CC(=O)Nc2nnc(C(C)C)s2)c(=O)[nH]1`, the cytotoxicity at 10 µM was -7.16%.
Then `Cc1ccc(C(=O)N2CC(=O)N(Cc3cccs3)CC(O)C2)cc1` (configuration not stated), with -5.46%.
The result for `CC1CCN(C(=O)Cc2ccc(S(=O)(=O)C(F)F)cc2)CC1` reads 2.98%; that for `Cc1[nH]c2c(C)cccc2c1CC(=O)N(C)CCN(C)C`, 1.14%.
The result for `CCn1c(C)nnc1CN(C)C1CCN(Cc2sc(C)nc2C)C1` (configuration not stated) reads 6.47%.
